This is an account of results in ChEMBL document CHEMBL1764993, “Synthesis and biological evaluation of novel irreversible serine protease inhibitors using amino acid based sulfonyl fluorides as an electrophilic trap” (Bioorg Med Chem, 2011).

A short description of test [1]: Inhibition of chymotrypsin assessed as p-nitroaniline release after 30 mins pre-incubated with compound for 1 hr before addition of Bz-L-Tyr-pNA as a substrate by calorimetric assay. In short, it runs like this:
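Chymotrypsin (commercial, used as received) pre-incubated 1 h with inhibitor in DMSO in sodium phosphate 0.05 M pH 7.0; aliquot then added to Bz-L-Tyr-pNA. Final: enzyme 1.0 µM, substrate 0.25 mM; DMSO controls. p-Nitroaniline release read at 405 nm for 30 min at rt to give residual activity. Triplicate or quadruplicate.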

For another test, the target named is T1, Papain (Carica papaya) (UniProt P00784).
T1 sequence (whole entry): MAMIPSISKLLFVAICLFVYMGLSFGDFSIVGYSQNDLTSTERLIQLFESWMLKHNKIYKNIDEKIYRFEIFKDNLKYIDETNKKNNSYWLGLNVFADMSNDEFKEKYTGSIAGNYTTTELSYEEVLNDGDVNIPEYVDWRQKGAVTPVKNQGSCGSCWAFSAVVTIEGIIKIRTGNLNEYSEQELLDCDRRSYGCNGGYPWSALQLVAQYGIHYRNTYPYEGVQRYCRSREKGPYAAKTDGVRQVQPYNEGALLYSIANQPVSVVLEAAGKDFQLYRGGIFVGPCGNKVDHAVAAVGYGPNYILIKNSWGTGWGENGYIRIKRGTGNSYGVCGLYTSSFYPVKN
Kind of test: Inhibition of papaya papain assessed as p-nitroaniline release at 2.5 uM after 1 hr pre-inhibition using Bz-L-Tyr-pNA as a substrate by calorimetric assay.

Test [2] in a line: Inhibition of chymotrypsin assessed as p-nitroaniline release measured for 15 mins using Bz-L-Tyr-pNA as a substrate by Dixon plot analysis. In short, it runs like this:
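Ki from Dixon plots: chymotrypsin (final 0.5 µM) in sodium phosphate 0.05 M pH 7.0 with Bz-L-Tyr-pNA at 0.15–0.25 mM and inhibitor at 7.81, 15.63 or 31.25 µM (final), no preincubation. p-Nitroaniline read directly at 405 nm for 15 min; DMSO controls; quadruplicate.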

Test [3] can be described thus: Inhibition of chymotrypsin assessed as p-nitroaniline release at 20 uM measured at every 6 mins for 15 mins using Bz-L-Tyr-pNA as a substrate. In short, it runs like this:
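kinact: chymotrypsin mixed with inhibitor in sodium phosphate 0.05 M pH 7.0; aliquots moved into Bz-L-Tyr-pNA wells at 0–5 min, then all read at 405 nm for 15 min. Final enzyme 0.5 µM, substrate 250 µM, inhibitor 20 µM. Residual activity plotted against preincubation time.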

The source made the active and inactive calls. No cut-off for these calls is given here.

As for `O=C(N[C@@H](Cc1ccccc1)CS(=O)(=O)F)OCc1ccccc1`, the result (in test [1]; at Papain (Carica papaya)) was Active.

In the case of `CC(C)C[C@@H](CS(=O)(=O)F)NC(=O)OCc1ccccc1`, the outcome (in test [1]; on Papain (Carica papaya)) was Active.

As for `CC(C)[C@@H](CS(=O)(=O)F)NC(=O)OCC1c2ccccc2-c2ccccc21`, in test [1], the outcome was Active.

`C[C@@H](CS(=O)(=O)F)NC(=O)OCc1ccccc1`: the result (in test [1]; on Papain (Carica papaya)) was Active. In addition, the Ki result in test [2] is reported as “Not Active”.

As for `O=S(=O)(F)Cc1ccccc1` [PHENYLMETHYLSULFONYLFLUORIDE], in test [2] (read-out: Ki), the Ki is 13 µM. Moreover, in test [3], the Kinact amounted to 0.32 min⁻¹.

Consider `O=C(NCCS(=O)(=O)F)OCc1ccccc1`, for which the outcome (in test [1]; on Papain (Carica papaya)) was Active.
